Data from ChEMBL document CHEMBL1144424, “Synthesis and biological evaluation of 14-alkoxymorphinans. 22.(1) Influence of the 14-alkoxy group and the substitution in position 5 in 14-alkoxymorphinan-6-ones on in vitro and in vivo activities” (J Med Chem, 2005).

Columns and labels:
Mus musculus [1] = experiment: Gastrointestinal (GI) motility was assessed by colonic bead expulsion after subcutaneous administration in mice; type: functional; settings: sc
[2] = Ratio of binding affinities for opioid receptors kappa and mu
Outline: (§1)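 Ratios of Ki values from competition binding. Rat brain membranes were used with 0.5 nM [3H]DAMGO (mu) or [3H][Ile5,6]deltorphin II (delta), 45 min at 35 °C. Guinea pig brain membranes were used with 1 nM [3H]U69,593 (kappa), 30 min at 30 °C. Nonspecific binding was defined with 10 µM naloxone.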

[3] = molecular target: Opioid receptors; mu & delta (Rattus norvegicus) (UniProt P33533+P33535); experiment: Ratio of binding affinities for opioid receptors delta and mu; type: protein assay; outline: as §1
Sequence of Opioid receptors; mu & delta (Rattus norvegicus) (P33533 whole entry, looked up): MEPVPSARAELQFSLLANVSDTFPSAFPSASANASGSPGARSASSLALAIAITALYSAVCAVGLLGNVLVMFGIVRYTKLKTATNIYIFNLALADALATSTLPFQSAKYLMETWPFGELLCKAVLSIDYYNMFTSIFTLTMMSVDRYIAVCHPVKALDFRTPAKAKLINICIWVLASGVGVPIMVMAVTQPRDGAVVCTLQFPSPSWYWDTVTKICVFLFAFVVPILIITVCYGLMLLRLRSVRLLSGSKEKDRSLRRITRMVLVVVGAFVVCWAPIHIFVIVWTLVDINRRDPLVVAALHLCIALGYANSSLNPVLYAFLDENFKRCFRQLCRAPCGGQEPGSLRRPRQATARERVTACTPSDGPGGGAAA
Sequence of Opioid receptors; mu & delta (Rattus norvegicus) (P33535 whole entry, looked up): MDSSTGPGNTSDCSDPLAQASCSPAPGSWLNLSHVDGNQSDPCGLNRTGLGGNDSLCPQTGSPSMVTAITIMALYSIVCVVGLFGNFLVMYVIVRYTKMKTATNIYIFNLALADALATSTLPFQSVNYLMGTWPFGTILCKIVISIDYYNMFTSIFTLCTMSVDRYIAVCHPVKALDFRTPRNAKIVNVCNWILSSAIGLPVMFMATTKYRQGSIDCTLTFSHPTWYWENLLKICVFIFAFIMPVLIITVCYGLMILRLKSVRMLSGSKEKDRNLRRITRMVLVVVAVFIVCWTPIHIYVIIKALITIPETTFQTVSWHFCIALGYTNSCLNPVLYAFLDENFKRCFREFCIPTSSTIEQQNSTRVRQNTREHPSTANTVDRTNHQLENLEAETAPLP

[4] = Relative agonistic activity against opioid receptor delta in mouse vas deferens and opioid receptor mu in guinea pig ileum; type: functional
[5] = molecular target: Delta-type opioid receptor (Rattus norvegicus, UniProt P33533); experiment: Inhibition of [3H][Ile5,6]deltorphin II binding to opioid receptor delta from rat brain membranes; type: cell membranes, Membrane
Sequence of Delta-type opioid receptor (Rattus norvegicus, UniProt P33533) (P33533 whole entry): as the sequence (P33533 whole entry, looked up) above
Outline: (§2)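 Sprague-Dawley rat brain membranes (0.3-0.5 mg protein) in 50 mM Tris-HCl incubated with 0.5 nM [3H]DAMGO or [3H][Ile5,6]deltorphin II, 45 min at 35 °C. GF/C filtration, ice-cold Tris-HCl washes; nonspecific binding with 10 µM naloxone. Duplicates, 3-4 independent experiments; Ki as mean ± SEM.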

Mu-type opioid receptor [6] = molecular target: Mu-type opioid receptor (Cavia porcellus, UniProt P97266); experiment: In vitro agonistic activity against opioid receptor mu of guinea pig ileum; type: functional, tissue-based
Sequence of Mu-type opioid receptor (Cavia porcellus, UniProt P97266) (P97266 whole entry): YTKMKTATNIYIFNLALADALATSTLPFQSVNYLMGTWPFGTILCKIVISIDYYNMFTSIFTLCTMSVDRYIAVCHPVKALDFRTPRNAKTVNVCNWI
Outline: (§3)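 Field stimulation with supramaximal-voltage bipolar rectangular pulses of male guinea-pig ileum myenteric plexus longitudinal muscle and of mouse vas deferens. Inhibition of the electrically evoked twitch; IC50 values as mean ± SEM.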

Mus musculus [7] = species on record: Mus musculus; experiment: Ratios of colonic bead expulsion to that of antinociceptive potencie by hotplate test in mice; type: functional
Mus musculus [8] = experiment: Antinociceptive potencie was assessed after subcutaneous administration of compound by hotplate test (HP) in mice; type: functional
Outline: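 Male CD-1 mice (20-25 g), compound in sterile Ringer's solution given sc, 10 animals per dose. Paw licking or jumping on 55 °C hot-plate; pre-drug control latency (non-responders within 3 s excluded), 12 s cutoff.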

[9] = molecular target: Delta-type opioid receptor (Mus musculus, UniProt P32300); experiment: In vitro agonistic activity against opioid receptor delta of mouse vas deferens; type: functional, tissue-based; outline: as §3
Sequence of Delta-type opioid receptor (Mus musculus, UniProt P32300) (P32300 whole entry): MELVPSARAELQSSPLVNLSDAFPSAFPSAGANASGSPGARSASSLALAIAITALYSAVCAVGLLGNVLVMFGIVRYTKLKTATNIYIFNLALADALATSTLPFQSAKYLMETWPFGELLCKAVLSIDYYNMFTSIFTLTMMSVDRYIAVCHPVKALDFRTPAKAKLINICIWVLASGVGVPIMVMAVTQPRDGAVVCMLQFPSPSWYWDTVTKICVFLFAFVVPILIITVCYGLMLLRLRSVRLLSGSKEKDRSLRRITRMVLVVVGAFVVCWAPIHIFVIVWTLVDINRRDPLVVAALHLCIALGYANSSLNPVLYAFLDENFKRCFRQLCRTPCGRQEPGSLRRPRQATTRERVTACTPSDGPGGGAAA

[10] = molecular target: Kappa-type opioid receptor (Cavia porcellus, UniProt P41144); experiment: Inhibition of [3H]U-69593 binding to opioid receptor kappa from guinea pig brain membranes
Sequence of Kappa-type opioid receptor (P41144 whole entry): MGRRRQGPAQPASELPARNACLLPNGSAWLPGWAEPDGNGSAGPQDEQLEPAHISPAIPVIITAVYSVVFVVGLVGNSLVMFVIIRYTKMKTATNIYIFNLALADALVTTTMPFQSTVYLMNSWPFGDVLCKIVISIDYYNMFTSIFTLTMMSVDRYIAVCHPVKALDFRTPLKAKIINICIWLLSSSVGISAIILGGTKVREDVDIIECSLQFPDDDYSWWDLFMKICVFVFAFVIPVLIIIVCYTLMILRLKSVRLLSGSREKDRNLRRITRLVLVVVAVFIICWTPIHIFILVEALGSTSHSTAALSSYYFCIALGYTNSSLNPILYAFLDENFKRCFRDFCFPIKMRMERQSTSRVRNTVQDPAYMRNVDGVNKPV

Mu-type opioid receptor [11] = molecular target: Mu-type opioid receptor (Rattus norvegicus, UniProt P33535); experiment: Inhibition of [3H]DAMGO binding to opioid receptor mu from rat brain membranes; type: cell membranes, Membrane; outline: as §2
Sequence of Mu-type opioid receptor (Rattus norvegicus, UniProt P33535) (P33535 whole entry): as the sequence (P33535 whole entry, looked up) above

Row | Structure (SMILES) | ED50 (Mus musculus [1]) [µmol/kg] | Selectivity [2] | Selectivity [3] | Ratio [4] | Ki [5] [nM] | IC50 (Mu-type opioid receptor [6]) [nM] | Ratio (Mus musculus [7]) | AD50 (Mus musculus [8]) [nmol/kg] | IC50 [9] [nM] | Ki [10] [nM] | Ki (Mu-type opioid receptor [11]) [nM]
1 | CN1CC[C@]23c4c5ccc(O)c4O[C@H]2C(=O)CC[C@@]3(OCc2c(Cl)cccc2Cl)[C@H]1C5 | 2.49 | 3.2 | 15 | 0.2 | 152 | 1000 | 1.5 | 1640 | 209 | 33.2 | 10.3
2 | CCO[C@@]12CCC(=O)[C@]3(C)Oc4c(O)ccc5c4[C@@]31CCN(CCc1ccccc1)[C@@H]2C5 | 0.121 | 520 | 20 | 5.1 | 3.14 | 1.9 | 1.1 | 109 | 9.7 | 83.2 | 0.16
3 | CN1CC[C@]23c4c5ccc(O)c4O[C@H]2C(=O)CC[C@@]3(OCc2cccc3ccccc23)[C@H]1C5 | 0.0118 | 5.1 | 16 | 0.9 | 2.92 | 0.9 | 0.8 | 14.4 | 0.8 | 0.92 | 0.18
4 | CN1CC[C@]23c4c5ccc(O)c4O[C@H]2[C@@H](O)C=C[C@H]3[C@H]1C5 [MORPHINE] | 7.62 | – | – | – | – | – | – | 6690 | – | – | –
5 | CN1CC[C@]23c4c5ccc(O)c4O[C@H]2C(=O)CC[C@@]3(OCc2ccccc2)[C@H]1C5 | 0.027 | 10 | 18 | 1.7 | 2.14 | 0.9 | 2.8 | 9.6 | 1.5 | 1.18 | 0.12
6 | C=CCO[C@@]12CCC(=O)[C@@H]3Oc4c(O)ccc5c4[C@@]31CCN(C)[C@@H]2C5 | 0.037 | 55 | 59 | 3.6 | 36 | 17.6 | 1.1 | 35 | 63 | 33.8 | 0.61
7 | CO[C@@]12CCC(=O)[C@]3(C)Oc4c(O)ccc5c4[C@@]31CCN(C)[C@@H]2C5 | – | 168 | 89 | 4 | 13.3 | 6.1 | – | 280 | 24.4 | 25.2 | 0.15
8 | CN1CC[C@]23c4c5ccc(O)c4O[C@@]2(C)C(=O)CC[C@@]3(OCc2ccccc2)[C@H]1C5 | 0.074 | 14 | 20 | 4.6 | 3.67 | 0.5 | 1.1 | 65 | 2.3 | 2.46 | 0.18
9 | CO[C@@]12CCC(=O)[C@@H]3Oc4c(O)ccc5c4[C@@]31CCN(C)[C@@H]2C5 | 0.022 | – | – | – | 4.8 | 2 | – | 53 | 30.5 | – | –
